{"source": "paper PMC6262736", "about": "(Pharmacology Research & Perspectives, 2018)", "key": {"SMN protein [1]": {"system": "SMN protein", "experiment": "SMN protein levels in tissues of C/C‐allele SMA mice", "format": "in vivo", "conditions": "10 mg/kg/day PO, 10 days, Study 12", "how_it_was_run": "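Adult C/C-allele SMA mice (FVB.129(B6) background) started dosing at ~7 weeks. Dosing was once-daily oral, as a suspension in 0.5% HPMC/0.1% Tween 80. Mice were killed by CO2 1 h after the last dose; tissues were unperfused, homogenized and diluted in RIPA. SMN was measured by HTRF in duplicate (averaged) against a recombinant human SMN standard curve, and total protein by BCA. Result: SMN/total protein per treated mouse ÷ vehicle-group mean.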"}, "human MDR1": {"target": "human MDR1 (Homo sapiens, UniProt P08183)", "sequence (P08183 whole entry)": "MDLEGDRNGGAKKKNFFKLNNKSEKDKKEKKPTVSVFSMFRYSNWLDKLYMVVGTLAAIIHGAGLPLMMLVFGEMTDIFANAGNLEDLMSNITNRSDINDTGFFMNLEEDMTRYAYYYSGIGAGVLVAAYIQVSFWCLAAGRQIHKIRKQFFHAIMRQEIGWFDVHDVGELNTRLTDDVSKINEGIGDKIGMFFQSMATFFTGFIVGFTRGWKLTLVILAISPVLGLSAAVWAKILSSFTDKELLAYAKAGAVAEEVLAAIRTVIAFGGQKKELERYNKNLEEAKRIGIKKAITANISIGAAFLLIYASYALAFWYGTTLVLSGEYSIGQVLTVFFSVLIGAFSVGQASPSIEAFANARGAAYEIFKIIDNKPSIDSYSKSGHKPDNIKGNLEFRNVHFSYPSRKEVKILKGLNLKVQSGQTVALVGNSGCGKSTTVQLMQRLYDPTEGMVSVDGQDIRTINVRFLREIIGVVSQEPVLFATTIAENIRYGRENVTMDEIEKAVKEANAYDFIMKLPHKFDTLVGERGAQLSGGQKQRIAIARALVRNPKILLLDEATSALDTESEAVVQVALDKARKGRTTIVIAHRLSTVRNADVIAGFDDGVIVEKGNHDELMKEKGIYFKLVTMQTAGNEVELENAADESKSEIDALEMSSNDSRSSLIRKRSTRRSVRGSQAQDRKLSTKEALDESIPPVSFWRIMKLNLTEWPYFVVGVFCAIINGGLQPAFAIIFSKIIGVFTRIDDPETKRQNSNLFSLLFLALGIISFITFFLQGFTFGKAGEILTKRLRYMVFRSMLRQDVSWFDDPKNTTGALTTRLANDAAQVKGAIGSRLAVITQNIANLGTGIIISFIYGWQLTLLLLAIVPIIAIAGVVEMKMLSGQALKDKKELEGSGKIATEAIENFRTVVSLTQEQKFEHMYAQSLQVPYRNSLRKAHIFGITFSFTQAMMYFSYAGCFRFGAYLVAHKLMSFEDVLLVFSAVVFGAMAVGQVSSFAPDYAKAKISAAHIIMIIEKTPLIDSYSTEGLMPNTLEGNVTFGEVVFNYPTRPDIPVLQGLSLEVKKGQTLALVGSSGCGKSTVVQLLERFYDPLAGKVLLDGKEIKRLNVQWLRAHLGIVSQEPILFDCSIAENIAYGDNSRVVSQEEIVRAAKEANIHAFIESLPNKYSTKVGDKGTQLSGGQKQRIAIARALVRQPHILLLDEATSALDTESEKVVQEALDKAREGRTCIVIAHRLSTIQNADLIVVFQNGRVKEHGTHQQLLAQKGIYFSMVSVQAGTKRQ", "experiment": "Bidirectional transport assay in L‐MDR1 cells", "format": "in vitro ADME", "conditions": "1 μM", "how_it_was_run": "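Transport run in LLC-PK1 or MDCKII cells, parental or transfected (L-MDR1 human MDR1, L-Mdr1a rodent Mdr1a, M-BCRP human BCRP, M-Bcrp rodent Bcrp). Cells were grown on semipermeable inserts and assayed bidirectionally on day 3 or 4 after seeding. Donor medium held 1 μM test compound plus 10 μM Lucifer yellow to check monolayer integrity. Receiver medium lacked phenol red, with or without inhibitor: zosuquidar 1 μM for MDR1/Mdr1a, Ko143 1 μM for BCRP/Bcrp. Reference substrates served as activity controls.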"}, "[2]": {"conditions": "Phase 1 MOONFISH trial, patients with Type 2 and 3 SMA; ref NCT03032172; cited from earlier work"}, "[3]": {"conditions": "monkeys; dosing in MOONFISH suspended because of it; ref not given; cited from earlier work"}, "[4]": {"experiment": "Predicted CSF‐to‐unbound plasma partition coefficient from L‐Mdr1a efflux ratio", "set-up": "species or system rat", "conditions": "based on the rodent ER and model from ref 25", "how_it_was_run": "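pKp,uu derived as 1/[(1−γ)+γ·ER], with γ fixed at 0.753 and ER being the efflux ratio measured in L-Mdr1a cells.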"}, "SMN protein [5]": {"system": "SMN protein", "conditions": "SUNFISH Part 1 early interim data, dose‐dependent; cited from earlier work"}, "SMNΔ7 mice": {"system": "SMNΔ7 mice", "conditions": "dosed once daily for 219 days, Study 5; cited from earlier work"}, "[6]": {"experiment": "Plasma, brain and CSF drug levels in rats", "format": "in vivo", "conditions": "Wistar, rat, brain / total plasma, po, 7.5 mg/kg/day"}, "SMN protein [7]": {"system": "SMN protein", "experiment": "SMN protein levels in brain and muscle of SMNΔ7 mice", "format": "in vivo", "conditions": "7 days of once daily dosing, Study 4"}, "[8]": {"experiment": "Tissue distribution in cynomolgus monkeys", "format": "in vivo, cynomolgus monkeys (Macaca fascicularis)", "conditions": "for concentration at 7 days / Kp at 7 days / concentration at 6 weeks after the last dose: cynomolgus monkey, oral, 3 mg/kg/day"}, "severe SMA mice": {"system": "severe SMA mice", "conditions": "cited from earlier work"}, "[9]": {"conditions": "monkeys, Study 10, after 22 weeks' treatment‐free recovery period"}, "[10]": {"conditions": "two cynomolgus monkeys, Study 9"}}, "note": "Where two headings read alike, the source gives them in different places."}
{"compound": "CCc1nc(C)cn2nc(-c3cc(=O)n4cc(C5CCN(C)CC5)cc(C)c4n3)cc12", "note": "[RG7800, 2‐(4‐ethyl‐6‐methyl‐pyrazolo[1,5‐a]pyrazin‐2‐yl)‐9‐methyl‐7‐(1‐methyl‐4‐piperidyl)pyrido[1,2‐a]pyrimidin‐4‐one]", "values": [{"measurement": "SMN protein increase from baseline in heart", "setting": "SMN protein [1]", "result": 31, "unit": "%"}, {"measurement": "SMN protein increase from baseline in muscle", "setting": "SMN protein [1]", "result": 23, "unit": "%"}, {"measurement": "SMN protein increase in pancreas", "setting": "SMN protein [1]", "result": "fourfold"}, {"measurement": "substrate of human MDR1", "setting": "human MDR1", "result": "not a substrate of human MDR1"}, {"measurement": "serious adverse events", "setting": "[2]", "result": "no serious adverse events were reported"}, {"measurement": "findings in long‐term nonclinical safety studies", "setting": "[3]", "result": "off‐target retinal findings"}]}
{"compound": "Cc1cn2nc(-c3cc(=O)n4cc(N5CCNC6(CC6)C5)ccc4n3)cc(C)c2n1", "note": "[risdiplam, 7‐(4,7‐diazaspiro[2.5]octan‐7‐yl)‐2‐(2,8‐dimethylimidazo[1,2‐b]pyridazin‐6‐yl)pyrido[1,2‐a]pyrimidin‐4‐one]", "values": [{"measurement": "predicted CSF‐to‐unbound plasma partition coefficient (pKp,uu)", "setting": "[4]", "result": 0.33}, {"measurement": "average increase in functional SMN protein in the blood of patients with SMA", "setting": "SMN protein [5]", "result": "up to 2.5 fold"}, {"measurement": "survival of SMNΔ7 mice", "setting": "SMNΔ7 mice", "result": "prolonged survival"}, {"measurement": "Kp at 90 days", "setting": "[6]", "result": 0.92}, {"measurement": "increase in SMN protein levels in brain", "setting": "SMN protein [7]; 0.1 mg/kg/day", "result": 28, "unit": "%"}, {"measurement": "increase in SMN protein levels in muscle", "setting": "SMN protein [7]; 0.1 mg/kg/day", "result": 32, "unit": "%"}, {"measurement": "increase in SMN protein levels in brain", "setting": "SMN protein [7]; 1 mg/kg/day", "result": 206, "unit": "%"}, {"measurement": "increase in SMN protein levels in muscle", "setting": "SMN protein [7]; 1 mg/kg/day", "result": 210, "unit": "%"}, {"measurement": "concentration at 7 days", "setting": "[8]; CSF", "result": 53.5, "unit": "ng/mL"}, {"measurement": "Kp at 7 days", "setting": "[8]; bone marrow / plasma", "result": "~5"}, {"measurement": "concentration at 7 days", "setting": "[8]; brain", "result": 783, "unit": "ng/g"}, {"measurement": "concentration at 6 weeks after the last dose", "setting": "[8]; duodenum", "result": "< 1", "unit": "ng/g"}, {"measurement": "Kp at 7 days", "setting": "[8]; kidney / plasma", "result": 10}, {"measurement": "concentration at 6 weeks after the last dose", "setting": "[8]; kidney", "result": "~4", "unit": "ng/g"}, {"measurement": "concentration at 6 weeks after the last dose", "setting": "[8]; larynx", "result": "< 1", "unit": "ng/g"}, {"measurement": "concentration at 6 weeks after the last dose", "setting": "[8]; liver", "result": "~4", "unit": "ng/g"}, {"measurement": "concentration at 7 days", "setting": "[8]; muscle", "result": 668, "unit": "ng/g"}, {"measurement": "concentration at 7 days", "setting": "[8]; plasma (unbound)", "result": 119, "unit": "ng/mL"}, {"measurement": "concentration at 7 days", "setting": "[8]; plasma", "result": 794, "unit": "ng/mL"}, {"measurement": "Kp at 7 days", "setting": "[8]; spleen / plasma", "result": "~5"}, {"measurement": "concentration at 6 weeks after the last dose", "setting": "[8]; spleen", "result": "< 1", "unit": "ng/g"}, {"measurement": "drug level in CSF", "setting": "[8]; [9]", "result": "below the limit of quantification (BLQ)"}, {"measurement": "drug level in brain", "setting": "[8]; [9]", "result": "below the limit of quantification (BLQ)"}, {"measurement": "drug level in plasma", "setting": "[8]; [9]", "result": "below the limit of quantification (BLQ)"}, {"measurement": "average cortex/brain stem concentrations ratio", "setting": "[8]; monkeys, Study 10, n = 22", "result": 1.10}, {"measurement": "difference of brain drug level from total plasma concentration", "setting": "[8]; [10]", "result": "less than 30%"}, {"measurement": "difference of heart drug level from total plasma concentration", "setting": "[8]; [10]", "result": "less than 30%"}, {"measurement": "difference of larynx drug level from total plasma concentration", "setting": "[8]; [10]", "result": "less than 30%"}, {"measurement": "difference of muscle drug level from total plasma concentration", "setting": "[8]; [10]", "result": "less than 30%"}]}
{"compound": "nusinersen", "values": [{"measurement": "median lifespan", "setting": "severe SMA mice; intracerebroventricular administration", "result": 16, "unit": "days"}, {"measurement": "median lifespan", "setting": "severe SMA mice; subcutaneous injections", "result": 108, "unit": "days"}]}
